# Reference: PubChem BioAssay AID540295 (The Scripps Research Institute Molecular Screening Center, 2011)
# Out of some 360,000 compounds screened, about 1,700 (0.47%) were called active. Many of the other results were omitted from the sample, so actives are more common in it than they were. Unmarked numbers belong to inactive results.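 Rule for the calls: active = inhibition above its plate's cutoff, the mean of tested wells on that plate plus 3 SD (cut at about 29% in these data); inactive = the rest.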
# Molecular target: Melanocortin receptor 4 (Homo sapiens) (UniProt P32245)
# Assay: blockers of MC4R Gs-cAMP response – cell-based, TR-FRET, antagonist arm of biased-ligand search, primary screen (AID 540295);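 note: 0% = Melanotan II alone and 100% = Melanotan II plus saturating MCL0020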
# Settings: MC4R-expressing cells, MTII-stimulated cAMP, LANCE TR-FRET; at 6.5 µM; hits give high values
# Method in brief: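 system = U2OS cells with stable human MC4R expression | also added = Melanotan II challenge after compound preincubation | dosing = one concentration, 6.5 µM nominal | incubation = compound 30 min, challenge 1 h, detection 1 h | measured by = TR-FRET with Eu-cAMP and labeled anti-cAMP, 671 nm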
# Melanocortin receptor 4 (Homo sapiens), sequence (P32245 whole entry, looked up): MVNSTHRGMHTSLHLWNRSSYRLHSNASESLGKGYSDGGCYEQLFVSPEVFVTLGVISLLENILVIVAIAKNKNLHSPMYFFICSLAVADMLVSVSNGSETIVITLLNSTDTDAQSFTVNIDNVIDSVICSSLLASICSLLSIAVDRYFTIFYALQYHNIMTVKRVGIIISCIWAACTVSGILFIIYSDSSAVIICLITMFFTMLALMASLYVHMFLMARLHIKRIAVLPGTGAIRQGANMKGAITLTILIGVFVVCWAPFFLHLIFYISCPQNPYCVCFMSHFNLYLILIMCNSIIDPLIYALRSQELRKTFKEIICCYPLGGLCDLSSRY
row,SMILES,inhibition
1,CC1(C)Cc2ccccc2/C(=C/C(=O)c2ccccc2)N1,-4.86%
2,CC(C)c1ccc(NC(=O)CCN2C(=O)c3ccc([N+](=O)[O-])cc3C2=O)cc1,7.45%
3,O=C(CN1CCCSc2ccccc21)N1CCN(S(=O)(=O)c2ccccc2)CC1,5.29%
4,COc1ccccc1NC(=O)/C=C/C(N)=O,21%
5,CC(C)Nc1nc(NCCOc2ccccc2Cl)c2sccc2n1,-7.14%
6,O=C(CSc1nc2ccccc2c(=O)[nH]1)Nc1nc(-c2ccc(Br)cc2)cs1,10%
7,NC(=O)c1ccc(NC(=O)COC(=O)c2c3c(nc4ccccc24)/C(=C\c2ccc4c(c2)OCO4)CCC3)cc1,-10%
8,COc1ccc(/C=C(\C#N)C(=O)NCCCn2ccnc2)cc1,6.52%
9,Cc1cccc(C(=O)N2CCCC(Nc3ccc(C(C)C)cc3)C2)n1 (configuration not stated),-4.44%
10,COc1ccc(Cl)cc1-c1cc(C(=O)Nc2cc(OC)c(OC)c(OC)c2)[nH]n1,29.8% (active)
11,CCN(CC)S(=O)(=O)c1ccc(Cl)c(C(=O)NCCN2CCOCC2)c1,-2.31%
12,COc1ccc(CCNC(=O)COC(=O)c2cnc(Cl)c(Cl)c2)cc1,39.7% (active)
13,Cc1cc(-c2csc(N)n2)c(C)n1-c1ccccc1,4%
14,C=CCOC(=O)C1=C(C)N=C2SCCC(=O)N2C1/C=C/c1ccccc1OC (configuration not stated),6.17%
15,CSc1ncnc2c1ncn2CCCNCC(C)c1ccccc1 (configuration not stated),0.11%
16,O=C(Nc1nnc(Cc2ccc(Cl)cc2)s1)c1ccncc1,11.2%
17,CCNC(=O)CCc1nc(-c2ccc(C(C)(C)C)cc2)no1,9.83%
18,O=C1CCC([N+](=O)[O-])C(c2ccccc2Br)N1 (configuration not stated),25.1%
19,O=C(COC(=O)c1c2c(nc3ccccc13)CCCC2)c1ccc(Br)s1,33.9% (active)
20,CC1C(C)N(C(=O)CCl)c2ccccc2N1C(=O)CCl (configuration not stated),-4%
21,Cn1cccc1C(=O)OCC(=O)c1ccc(Br)s1,4.25%
22,Cc1ccc(N(C(=O)c2snc(C(N)=O)c2N)C(C(=O)NCC2CCCO2)c2c[nH]c3ccccc23)cc1 (configuration not stated),21.4%
23,O=C(NCCc1c[nH]c2ccccc12)c1cccc(Br)c1,31.5% (active)
24,O=C1C=CC(=O)N1c1ccc(N2CCCCC2)cc1,43.8% (active)

row,SMILES,inhibition
1,CN(C)CCN1CCN(c2cc(-c3cccc(Cl)c3)nc3ccnn23)CC1,3.3%
2,NC1=NC(=O)S/C1=C\c1ccc(O)cc1,-45.1%
3,CC1(C)C(c2cccs2)=[N+]([O-])C2(CCCCC2=O)N1O (configuration not stated),29.8% (active)
4,Cc1ccc([N+](=O)[O-])cc1S(=O)(=O)N1CCCN(C)CC1,-8.59%
5,COc1ccc(N)cc1NC(=O)CN1CCOCC1,-2.41%
6,Cc1ccc(Sc2ccc(NC(=O)c3ccc(F)cc3)cc2C#N)cc1,33.5% (active)
7,CN(CC(=O)NNC(=O)CNC(=O)c1ccccc1Cl)S(=O)(=O)c1ccc(Cl)cc1,2.86%
8,Cc1csc(CN(C)C(=O)CC2C(=O)NCCN2CC(C)(C)C)n1 (configuration not stated),4.33%
9,COc1ccc(C(C[N+](=O)[O-])n2nc(C)cc2C)cc1 (configuration not stated),46.6% (active)
10,O=C(OCc1ccc([N+](=O)[O-])cc1)C1CC(=O)N(Cc2ccccc2Cl)C1 (configuration not stated),7.18%
11,CS/C(=C\C(=O)c1ccco1)Nc1ccccc1Cl,12.1%
12,CCc1nc2c(OCc3ccc(C(F)(F)F)cc3)cccn2c1N(C)C(=O)CC(C)C,6.64%
13,COc1ccc(Sc2ccc(NC(=O)c3cccc(Cl)c3)cc2C#N)cc1,5.3%
14,Cc1cc(C)c(NC(=O)CN2C(=O)NC(Cc3ccccc3)C2=O)c(C)c1 (configuration not stated),-8.57%
15,CCc1ccc2oc(=O)cc(CN3CCCCC3C)c2c1 (configuration not stated),10.6%
16,COc1ccc(C(=O)OCC(=O)NCC2CCCO2)cc1[N+](=O)[O-] (configuration not stated),1.35%
17,CC(C)Oc1c(Br)cc(Br)cc1/C=N/NC(N)=S,31.4% (active)
18,O=C(O)C(=Cc1ccc([N+](=O)[O-])cc1)CCc1ccccc1,-2.43%
19,Cc1nc2ccccc2c(=O)n1NC(=O)c1ccc(Cl)c([N+](=O)[O-])c1,49% (active)
20,CCc1nn(CCCC(=O)Nc2ccc(C)cc2C)c(=O)c2cc3occc3n12,-1.71%
21,COc1ccnc(Oc2ccccc2)n1,0.1%
22,CCOc1ccccc1Oc1cn[nH]c1-c1ccc(OC)cc1O,2.19%
23,C=CC(=O)OCCOCCOCCOCCOC(=O)C=C,-0.74%
